From PubChem BioAssay
Records with an inconclusive call do not appear.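 The calls were made as follows, unless noted: active = inhibition over a set limit, the all-compound mean plus 3 SD, in both replicate runs; inconclusive = over that limit in just one replicate run; inactive = at or under that limit in both runs.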

Assays:
[1] = OD615 S. cerevisiae growth inhibition, permissive medium, pilot counter-assay, permissive growth control for S. cerevisiae lifespan shortening project (AID 705;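 active = growth inhibition above 25% in both replicates, a cutoff set 3 SD above the mean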); conditions: OD615, 24 h, at 10 µM, hits give high values
How it was run: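 Timing: 24 h exposure, 30 °C / Material: Saccharomyces cerevisiae strain carrying genetically modified DeaD replicative-lifespan system / Signal: OD at 615 nm / Compound: 10 µM single dose, 0.25% DMSO / Medium: SC raffinose/galactose permissive medium / Evaluation: reduction in yeast growth (OD615)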

[2] = Restrictive medium S. cerevisiae growth inhibition, OD615, pilot screen of yeast lifespan reduction project, restrictive growth control (AID 706;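 active = growth inhibition above a set limit, 3 SD over mean compound inhibition, in both replicates, cut at about 43% in these data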;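 also: modified DeaD lifespan yeast strain shifted to restrictive glucose medium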); conditions: OD615, 48 h, at 10 µM, hits give high values
How it was run: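 System: Engineered S. cerevisiae DeaD strain | Detection: OD615 | Buffer or medium: CSMM-D glucose medium | Doses: 10 µM compound, 0.25% DMSO | Timing: 4 h pre-growth plus 48 h compound exposure, 30 °C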

[3] = viability gain of MRP-1-high H69AR cells under doxorubicin, pilot screen, MRP-1 activator project, CellTiter-Glo, duplicate (AID 807;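 active = viability increase at or above a cutoff of the median across tested compounds plus 3 SD, cut at about 8.5% in these data, passing the limit was not always enough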;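 also: compound pretreatment 18-22 h then 72 h combined with doxorubicin; 0% = doxorubicin alone and 100% = vehicle without doxorubicin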); conditions: H69AR viability with doxorubicin, CellTiter-Glo luminescence; at 10 µM; hits give high values
[4] = growth suppression of beta-catenin knockout HCT116, pilot screen, human colon tumor cells (AID 823;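 active = cell viability at or below a set limit in both duplicate runs, the limit being the all-compound median minus 4 SD, cut at about 23% in these data, passing the limit was not always enough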;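 also: 0% = wells killed by 20 µM Hyamine and 100% = untreated DMSO cell wells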); conditions: CellTiter-Glo, 60 h, at 10 µM, hits give low values
[5] = growth suppression of PTEN-deleted HCT116, pilot screen, cell-based, HCT116 clonal line, CellTiter-Glo (AID 824;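 active = viability at or below 27.92% in each of two runs, the all-compound median minus 4 SD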;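 also: 0% = 20 µM Hyamine control and 100% = vehicle cell control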); conditions: 60 h, at 10 µM, hits give low values
[6] = inhibitors of the yeast RAM network, pilot screen, dse1pr::URA3 reporter, 5-FOA selection (AID 869);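 also: 0% = DMSO wells with no growth and 100% = 10 µM 1-NA-PP1 with full growth; RAM network block rescues cells from 5-FOA so hits raise OD615 growth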; conditions: S. cerevisiae dse1pr::URA3 5-FOA growth, OD615, 2 d; at 10 µM; hits give high values; strain carries analog-sensitive mutant Cbk1 kinase
[7] = RAM signaling pathway blockade in yeast – S. cerevisiae, Pdr1DBD-CYC8 efflux-inhibited sensitized strain, primary screen (AID 1298;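 active = RAM network inhibition above 8.4% in each of two replicates, 3 SD over the compound average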;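 also: 0% = DMSO untreated cells without growth and 100% = 10 µM 1-NA-PP1 full growth; higher means more yeast growth rescued from 5-FOA killing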); conditions: S. cerevisiae cbk1-as DSE1-URA3 strain, 5-FOA growth OD615, 2 d; at 50 µM; hits give high values

O=C(COc1cccc2ccccc12)N1CCN(c2ccccc2)CC1
inactive: growth inhibition [1] -6.48% | growth inhibition [2] -22% | viability increase [3] 1.21% | viability [4] 90.8% | viability [5] 89% | inhibition [6] 2.06% | RAM network inhibition [7] 11.7%

Cc1ccnc(SCCn2c(N3CCCCC3)nc3c2c(=O)[nH]c(=O)n3C)n1
inactive: growth inhibition [1] -8.7% | growth inhibition [2] -5.05% | viability increase [3] 0.17% | viability [4] 101% | viability [5] 107% | inhibition [6] 1.52% | RAM network inhibition [7] 2.14%

OCC1(C2=NOC(O)(C(F)(F)F)C2)CCCCC1 (stereo not given)
inactive: growth inhibition [1] -7.57% | growth inhibition [2] -22.3% | viability increase [3] 1.19% | viability [4] 101% | viability [5] 101% | inhibition [6] 2.09% | RAM network inhibition [7] 3.18%

CN(C)C(=O)c1nnc(Cc2ccc(Cl)cc2)o1
inactive: growth inhibition [1] -8.24% | growth inhibition [2] 7.88% | viability increase [3] 2.17% | viability [4] 98.5% | viability [5] 108% | inhibition [6] 0.31% | RAM network inhibition [7] 7.05%

COC(=O)c1cn(NC(=O)c2ccncc2)c(=O)c2ccccc12
inactive: growth inhibition [1] -0.73% | growth inhibition [2] -19.7% | viability increase [3] -1.43% | viability [4] 98.3% | viability [5] 94.9% | inhibition [6] 0.87% | RAM network inhibition [7] 2.53%

COc1ccc(Cl)cc1S(=O)(=O)N1CCN=C1C
inactive: growth inhibition [1] 1.52% | growth inhibition [2] -3.21% | viability increase [3] -2.75% | viability [4] 90.8% | viability [5] 90% | inhibition [6] 0.03% | RAM network inhibition [7] 7.99%

Cc1[nH]c2ccc(-c3n[nH]c(=S)n3C)cc2c1C
inactive: growth inhibition [1] -4.45% | growth inhibition [2] -17.6% | viability increase [3] 0.84% | viability [4] 98.9% | viability [5] 93.3% | inhibition [6] 1.31% | RAM network inhibition [7] 0.57%

Cc1cc(NC(=O)CSCc2nc(-c3cccc(Cl)c3)oc2C)no1
inactive: growth inhibition [1] -12.6% | growth inhibition [2] -5.47% | viability increase [3] 1.25% | viability [4] 94.3% | viability [5] 95.5% | inhibition [6] 1.98% | RAM network inhibition [7] 11.2%

C=CCNc1nc2c(c(=O)[nH]c(=O)n2C)n1Cc1cccc(C)c1
inactive: growth inhibition [1] 2.89% | growth inhibition [2] 2.92% | viability increase [3] -1.47% | viability [4] 102% | viability [5] 87.5% | inhibition [6] 2.04% | RAM network inhibition [7] 5.89%

C=CCn1c(C)nc2c(c1=O)c1nc3ccccc3nc1n2-c1ccc(C)cc1
inactive: growth inhibition [1] -4.19% | growth inhibition [2] -2.97% | viability increase [3] -1.62% | viability [4] 92.3% | viability [5] 82.2% | inhibition [6] 1.32% | RAM network inhibition [7] 4.86%

CCN(CC)S(=O)(=O)c1ccc(C(=O)C(C#N)c2ccccn2)cc1 (stereo not given)
inactive: growth inhibition [1] -12.8% | growth inhibition [2] -19.5% | viability increase [3] 1.28% | viability [4] 95.3% | viability [5] 102% | inhibition [6] 0.455% | RAM network inhibition [7] 5.32%

COC(=O)C1=C(C)N(C)C(C)=C(C(=O)OC)C1c1ccsc1
inactive: growth inhibition [1] -6.88% | growth inhibition [2] -6.81% | viability increase [3] -2.96% | viability [4] 91.4% | viability [5] 87.8% | inhibition [6] 1.99% | RAM network inhibition [7] 2.51%

O=C(Oc1ccc2c(=O)c(Cl)coc2c1)c1ccncc1
inactive: growth inhibition [1] -0.185% | growth inhibition [2] 7.12% | viability increase [3] -4.3% | viability [4] 90.4% | viability [5] 99.2% | inhibition [6] 0.015% | RAM network inhibition [7] -0.99%

Cc1cc(S(=O)(=O)N2CCN(c3ccc(F)cc3)CC2)c(C)s1
inactive: growth inhibition [1] -13.9% | growth inhibition [2] -7.43% | viability increase [3] -3.11% | viability [4] 60.9% | viability [5] 60.3% | inhibition [6] 1.69% | RAM network inhibition [7] 9.84%

Cn1c2c(c3ccccc31)CC/C2=N\O
inactive: growth inhibition [1] 1.57% | growth inhibition [2] 18.9% | viability increase [3] -0.84% | viability [4] 100% | viability [5] 99% | inhibition [6] 1% | RAM network inhibition [7] 1.01%
